The structures appear in SMILES notation. Values after ≈ are worked out from the molar mass of the structure shown. Active and inactive are the calls of the source. The calls are words filed in the database; no cut-off is given here.

Usually MIC stands for the lowest concentration found to suppress growth.

Data set [1] relates to Enterococcus faecalis. As to the kind of experiment: Antimicrobial activity against Enterococcus faecalis INCQS 00234 ATCC 29212 assessed as zone of inhibition at 5 mg/ml after 18 to 24 hrs by disc diffusion method. The format is functional. To be noted: ATCC 29212 INCQS 00234, read-out: IZ. (In general: A growth-free zone around the sample is the usual read-out of agar diffusion tests.)

Data set [2] concerns Staphylococcus epidermidis. As to the kind of experiment: Bactericidal activity against Staphylococcus epidermidis INCQS 00016 ATCC 12228 incubated for 24 hrs followed by transfer of microbial suspension to agar plates and measured after 24 hrs post transfer by resazurin dye-based colorimetric analysis. The format is functional. The note with it: ATCC 12228 INCQS 00016, 24 h, read-out: MBC99.9. A digest of the protocol:
(§1)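 For MBC, 10 µL from each clear MIC well was plated on agar and incubated 24 h at 37°C. MBC is the minimum concentration inhibiting 99.9% of growth. […] Triplicate.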
On the technique in general: The colour change of resazurin is a common sign of viable cells or microbes.

Data set [3] has as its system Escherichia coli. Description: Antimicrobial activity against Escherichia coli INCQS 00033 ATCC 25922 at 256 ug/ml after 24 hrs by microdilution assay. It is filed as functional, organism-based. To be noted: ATCC 25922 INCQS 00033.
Data set [4] deals with Staphylococcus epidermidis. As to the kind of experiment: Antimicrobial activity against Staphylococcus epidermidis INCQS 00016 ATCC 12228 assessed as zone of inhibition at 5 mg/ml after 18 to 24 hrs by disc diffusion method. The format is functional. To be noted: ATCC 12228 INCQS 00016, read-out: IZ.
In data set [5] the test system is Escherichia coli. As to the kind of experiment: Bactericidal activity against Escherichia coli INCQS 00033 ATCC 25922 at 256 ug/ml incubated for 24 hrs followed by transfer of microbial suspension to agar plates and measured after 24 hrs post transfer by resazurin dye-based colorimetric analysis. The format is functional, organism-based. To be noted: ATCC 25922 INCQS 00033. A digest of the protocol:
as §1

Data set [6] relates to Pseudomonas aeruginosa. Description: Antimicrobial activity against Pseudomonas aeruginosa INCQS 00099 ATCC 27853 at 256 ug/ml after 24 hrs by microdilution assay. It is filed as functional, organism-based. (In broth dilution the organism is exposed to a series of concentrations in liquid medium.)
Data set [7] relates to Staphylococcus simulans. As to the kind of experiment: Antimicrobial activity against Staphylococcus simulans INCQS 00254 ATCC 27851 assessed as zone of inhibition at 5 mg/ml after 18 to 24 hrs by disc diffusion method. The note with it: read-out: IZ. The format is functional.
Data set [8] relates to Staphylococcus simulans. As to the kind of experiment: Bactericidal activity against Staphylococcus simulans INCQS 00254 ATCC 27851 at 256 ug/ml incubated for 24 hrs followed by transfer of microbial suspension to agar plates and measured after 24 hrs post transfer by resazurin dye-based colorimetric analysis. It is filed as functional, organism-based. Summed up: as §1
Data set [9] concerns Staphylococcus simulans. Description: Antimicrobial activity against Staphylococcus simulans INCQS 00254 ATCC 27851 at 256 ug/ml after 24 hrs by microdilution assay. It is filed as functional, organism-based.
Data set [10] relates to Escherichia coli. Description: Antimicrobial activity against Escherichia coli INCQS 00033 ATCC 25922 assessed as zone of inhibition at 5 mg/ml after 18 to 24 hrs by disc diffusion method. It is filed as functional. To be noted: ATCC 25922 INCQS 00033, read-out: IZ.
The test system of data set [11] is Staphylococcus aureus. As to the kind of experiment: Antimicrobial activity against methicillin-resistant Staphylococcus aureus BMB9393 at 256 ug/ml after 24 hrs by microdilution assay. The format is functional, organism-based.
The test system of data set [12] is Pseudomonas aeruginosa. As to the kind of experiment: Bactericidal activity against Pseudomonas aeruginosa INCQS 00099 ATCC 27853 at 256 ug/ml incubated for 24 hrs followed by transfer of microbial suspension to agar plates and measured after 24 hrs post transfer by resazurin dye-based colorimetric analysis. It is filed as functional, organism-based. Summed up: as §1

Data set [13] has as its system Staphylococcus epidermidis. Description: Antimicrobial activity against Staphylococcus epidermidis INCQS 00016 ATCC 12228 after 24 hrs by microdilution assay. To be noted: ATCC 12228 INCQS 00016, 24 h. The format is functional.
Data set [14] concerns Staphylococcus aureus. As to the kind of experiment: Antimicrobial activity against methicillin-resistant Staphylococcus aureus BMB9393 assessed as zone of inhibition at 5 mg/ml after 18 to 24 hrs by disc diffusion method. The format is functional. To be noted: read-out: IZ.
Data set [15] has as its system Pseudomonas aeruginosa. As to the kind of experiment: Antimicrobial activity against Pseudomonas aeruginosa INCQS 00099 ATCC 27853 assessed as zone of inhibition at 5 mg/ml after 18 to 24 hrs by disc diffusion method. It is filed as functional. The note with it: read-out: IZ.
Data set [16] has as its system Proteus mirabilis. Description: Antimicrobial activity against Proteus mirabilis INCQS 00095 ATCC 15290 assessed as zone of inhibition at 5 mg/ml after 18 to 24 hrs by disc diffusion method. The format is functional. To be noted: read-out: IZ.
Data set [17] is described as follows: Hemolytic activity against human erythrocytes assessed as hemolysis at 200 ug/ml after 3 hrs by spectrophotometric analysis relative to control. The format is ADME, cell-based, Erythrocyte. To be noted: read-out: Activity. Summed up:
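Erythrocytes collected in citrate tubes, washed three times with PBS pH 7.4 by centrifugation and resuspended in PBS. Incubated with compounds at 200 µg/mL for 3 h at 37°C. Released hemoglobin was read in the supernatant at 545 nm against 1% Triton X-100 (complete lysis) and 1% DMSO (negative control). Below 10% hemolysis was taken as hemocompatible. Three independent experiments.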

In data set [18] the test system is Staphylococcus aureus. Description: Bactericidal activity against Staphylococcus aureus INCQS 00015 ATCC 25923 at 256 ug/ml incubated for 24 hrs followed by transfer of microbial suspension to agar plates and measured after 24 hrs post transfer by resazurin dye-based colorimetric analysis. It is filed as functional, organism-based. A digest of the protocol:
as §1

The subject of data set [19] is Klebsiella pneumoniae. As to the kind of experiment: Antimicrobial activity against Klebsiella pneumoniae INCQS 00083 ATCC 4352 assessed as zone of inhibition at 5 mg/ml after 18 to 24 hrs by disc diffusion method. To be noted: read-out: IZ. It is filed as functional.
Data set [20] has as its system Staphylococcus epidermidis. As to the kind of experiment: Ratio of MBC99.9 to MIC for Staphylococcus epidermidis INCQS 00016 ATCC 12228. It is filed as functional, ATCC 12228 INCQS 00016. A digest of the protocol: (§2)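 MBC/MIC ratio from the 24 h, 37°C microdilution MIC and the agar-plating MBC (99.9% growth inhibition). A ratio ≤2 was classed as bactericidal and ≥4 as bacteriostatic.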

The subject of data set [21] is Staphylococcus aureus. As to the kind of experiment: Bactericidal activity against methicillin-resistant Staphylococcus aureus BMB9393 at 256 ug/ml incubated for 24 hrs followed by transfer of microbial suspension to agar plates and measured after 24 hrs post transfer by resazurin dye-based colorimetric analysis. The format is functional, organism-based. A digest of the protocol: (§3)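 From MIC wells with no visible growth, 10 µL is transferred to agar plates and incubated 24 h at 37°C. MBC is the minimum concentration inhibiting 99.9% of growth. […] Triplicate.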

The test system of data set [22] is Staphylococcus aureus. As to the kind of experiment: Antimicrobial activity against Staphylococcus aureus INCQS 00015 ATCC 25923 assessed as zone of inhibition at 5 mg/ml after 18 to 24 hrs by disc diffusion method. The note with it: read-out: IZ. The format is functional.
Data set [23] has as its system Staphylococcus aureus. As to the kind of experiment: Antimicrobial activity against Staphylococcus aureus INCQS 00015 ATCC 25923 at 256 ug/ml after 24 hrs by microdilution assay. It is filed as functional, organism-based.
Data set [24] concerns Staphylococcus simulans. As to the kind of experiment: Antimicrobial activity against Staphylococcus simulans INCQS 00254 ATCC 27851 after 24 hrs by microdilution assay. To be noted: INCQS 00254 ATCC 27851, 24 h. It is filed as functional.
For data set [25], the system named is Staphylococcus simulans. As to the kind of experiment: Bactericidal activity against Staphylococcus simulans INCQS 00254 ATCC 27851 incubated for 24 hrs followed by transfer of microbial suspension to agar plates and measured after 24 hrs post transfer by resazurin dye-based colorimetric analysis. It is filed as functional. To be noted: INCQS 00254 ATCC 27851, 24 h, read-out: MBC99.9. Summed up: as §1

In data set [26] the test system is Staphylococcus simulans. As to the kind of experiment: Ratio of MBC99.9 to MIC for Staphylococcus simulans INCQS 00254 ATCC 27851. It is filed as functional. Summed up: as §2
The subject of data set [27] is Staphylococcus aureus. As to the kind of experiment: Ratio of MBC99.9 to MIC for Staphylococcus aureus INCQS 00015 ATCC 25923. It is filed as functional. A digest of the protocol: as §2
In data set [28] the test system is Staphylococcus aureus. As to the kind of experiment: Bactericidal activity against Staphylococcus aureus INCQS 00015 ATCC 25923 incubated for 24 hrs followed by transfer of microbial suspension to agar plates and measured after 24 hrs post transfer by resazurin dye-based colorimetric analysis. The format is functional. To be noted: INCQS 00015 ATCC 25923, 24 h, read-out: MBC99.9. A digest of the protocol:
as §3

Data set [29] has as its system Staphylococcus aureus. As to the kind of experiment: Antimicrobial activity against Staphylococcus aureus INCQS 00015 ATCC 25923 after 24 hrs by microdilution assay. It is filed as functional. To be noted: INCQS 00015 ATCC 25923, 24 h.

As to `COC(=O)c1c(C)nc(C)c2c1C(=O)C=C(NC[C@H]1O[C@@H]3OC(C)(C)O[C@@H]3[C@H]3OC(C)(C)O[C@H]31)C2=O`, the zone of inhibition at 5000 µg/mL in [1] stood at 0 mm; in data set [4], 9 mm; in data set [7] it was 0 mm; in data set [10], 0 mm; in data set [14] it was 0 mm; in [15], 0 mm. In addition, the zone of inhibition at 5000 µg/mL in data set [16], in [19] and in [22] was 0 mm in each case. For the same compound, the MBC in data set [2] came out at 256 µg/mL (≈ 509 µM). Moreover, the result in data set [3], in [5], in data set [6], in data set [8], in [9] and in data set [11] was inactive. The outcome in [12], in [18], in [21] and in data set [23] was inactive. This compound also yielded an MIC in [13] of 256 µg/mL (≈ 509 µM). Moreover, in [17], the hemolysis at 3 h, 200 ug/ml was less than 10%. Moreover, in data set [20], the Ratio turned out to be 1.

As for `COC(=O)c1c(C)nc(C)c2c1C(=O)C(Br)=C(NC[C@H]1O[C@@H]3OC(C)(C)O[C@@H]3[C@H]1O)C2=O`, the zone of inhibition at 5000 µg/mL stood at 0 mm in data set [1]; 7 mm in [4]; 0 mm in data set [7]; 0 mm in data set [10]; 0 mm in data set [14]; 0 mm in data set [15]. Further, the zone of inhibition at 5000 µg/mL in [16], in data set [19] and in data set [22] was 0 mm throughout. Also, the MBC in data set [2] was determined as 64 µg/mL (≈ 125 µM). Also, the outcome in data set [3], in [5], in data set [6], in data set [8], in [9] and in [11] was inactive. The result in data set [12], in data set [18], in data set [21] and in [23] was inactive. The same compound showed an MIC in data set [13] of 64 µg/mL (≈ 125 µM). The hemolysis at 3 h, 200 ug/ml in data set [17] was less than 10%. Besides, the Ratio in [20] was found to be 1.

On to `CN[C@H](CC(C)C)C(=O)N[C@H]1C(=O)N[C@@H](CC(N)=O)C(=O)N[C@H]2C(=O)N[C@H]3C(=O)N[C@H](C(=O)N[C@H](C(=O)O)c4cc(O)cc(O)c4-c4cc3ccc4O)[C@H](O)c3ccc(c(Cl)c3)Oc3cc2cc(c3O[C@@H]2O[C@H](CO)[C@@H](O)[C@H](O)[C@H]2O[C@H]2C[C@](C)(N)[C@H](O)[C@H](C)O2)Oc2ccc(cc2Cl)[C@H]1O` [VANCOMYCIN], for which the zone of inhibition at 5000 µg/mL in [1] turned out to be 16 mm; in [4], 15 mm; in [7], 16 mm; in data set [14], 14 mm; in data set [22] it was 16 mm. In data set [24], this compound returned an MIC of 2 µg/mL (≈ 1.38 µM).

`COC(=O)c1c(C)nc(C)c2c1C(=O)C(Cl)=C(N)C2=O`: the zone of inhibition at 5000 µg/mL was determined as 0 mm in [1]; 18 mm in [4]; 16 mm in data set [7]; 0 mm in data set [10]; 12 mm in data set [14]; 0 mm in [15]. Also, the zone of inhibition at 5000 µg/mL turned out to be 0 mm in data set [16], 0 mm in [19] and 15 mm in [22]. In addition, the MBC in data set [2] was determined as 32 µg/mL (≈ 109 µM); in data set [25] it was 32 µg/mL (≈ 109 µM); in data set [28], 64 µg/mL (≈ 217 µM). Also, the result in data set [3], in data set [5], in data set [6], in [11], in [12] and in [21] was inactive. Besides, the Ratio in data set [26], in [27] and in data set [20] was 1 in each case. The MIC in [24] stood at 32 µg/mL (≈ 109 µM); in [13] it was 32 µg/mL (≈ 109 µM); in [29], 64 µg/mL (≈ 217 µM). Moreover, the hemolysis at 3 h, 200 ug/ml in [17] lay in the range of 10.1 to 14.4%.
